CYP2C9 inhib: blockers of cytochrome P450 2C9 activity – biochemical, luminescence, ADME assay, primary screen; P11712; CYP2C9 Supersomes, luciferin-H conversion; inhibition, % at 5 µM; hit rate 20% among 96,000;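 active = blocking of liver enzyme CYP2C9 beyond about 50% at 5 µM, limit read from the data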
Target sequence (P11712 whole entry, looked up): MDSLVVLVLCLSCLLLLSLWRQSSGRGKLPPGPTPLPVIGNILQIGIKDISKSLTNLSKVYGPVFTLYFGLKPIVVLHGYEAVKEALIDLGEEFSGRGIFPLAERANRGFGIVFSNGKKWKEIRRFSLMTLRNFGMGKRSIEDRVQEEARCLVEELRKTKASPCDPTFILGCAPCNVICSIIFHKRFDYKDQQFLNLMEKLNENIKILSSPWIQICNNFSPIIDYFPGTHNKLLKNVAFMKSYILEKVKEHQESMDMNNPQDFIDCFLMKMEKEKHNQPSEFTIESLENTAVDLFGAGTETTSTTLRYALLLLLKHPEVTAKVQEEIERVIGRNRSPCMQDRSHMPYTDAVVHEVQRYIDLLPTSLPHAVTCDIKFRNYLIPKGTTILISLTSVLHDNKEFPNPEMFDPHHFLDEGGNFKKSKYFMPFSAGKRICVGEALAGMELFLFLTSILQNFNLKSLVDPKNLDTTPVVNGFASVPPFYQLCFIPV
Cav32 inh: Cav3.2 calcium influx blockers – cell-based, Fluo-4 calcium fluorescence, FDSS, MLSMR library, primary screen | Voltage-dependent T-type calcium channel subunit alpha-1H (Homo sapiens), O95180 | Cav3.2-expressing cells; active compounds read low | B-score at 10 µM | hit rate 4% among 100,000;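 active = single-dose well whose peak fluorescence ratio is a statistical outlier from its plate by either plate-standardised score or position-corrected B-score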
CYP2C19 act: human CYP2C19 activators, primary screen, biochemical, luminescence; Cytochrome P450 2C19 (Homo sapiens), P33261; recombinant CYP2C19, luciferin-H EGE luminescence; active compounds read high; 0 = fully inhibited enzyme, 1 = untreated enzyme; activation factor at 5 µM; 96,000 tested, under 10 active; AID 1025, 2008;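 active = activation factor of at least 2 at 5 µM in the primary screen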;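 note: 0 = wells with 2.5 mM tranylcypromine and 1 = vehicle-only wells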
CYP2C9 activ: human CYP2C9 activators, primary screen, biochemical, luminescence. recombinant CYP2C9, luciferin-H conversion; active compounds read high; factor 1 = untreated enzyme, 0 = blocked. hit rate 1.4% among 96,000. AID 1024, 2008. activation factor at 5 µM;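 active = activation factor of 2 or more for CYP2C9 at a 5 µM dose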;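 note: 0 = sulfaphenazole-blocked wells and 1 = vehicle-only wells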
CYP2C19 inh: blockers of cytochrome P450 2C19 activity – biochemical, luminescence, ADME assay, primary screen; hit rate 21% among 96,000; inhibition, % at 5 µM; CYP2C19 Supersomes, luciferin-H EGE luminescence, 30 min; P33261;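 active = CYP2C19 inhibition above a set limit at 5 µM in the primary screen, cut at about 50% in these data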;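 note: plate controls were negative control wells for no effect and 2.5 mM tranylcypromine positive control for full effect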
HIV Rev-RRE inh: HIV-1 Rev-RRE binding inhibitors, primary screen, biochemical, FRET, protein-RNA interaction; hit rate 0.79% among 97,000; inhibition, % at 8 µM; P05866; Rev peptide-RRE RNA binding;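 active = inhibition above the screen-wide mean plus 3 SD, cut at about 35% in these data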;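 note: 0% = median DMSO wells and 100% = median Neomycin B control wells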
Target sequence (P05866 whole entry, looked up): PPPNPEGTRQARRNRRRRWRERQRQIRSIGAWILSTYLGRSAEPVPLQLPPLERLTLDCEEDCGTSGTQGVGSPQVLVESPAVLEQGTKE
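Probe or stimulus: fluorescein-Rev peptide as binding partner; assay system: Cy5-tagged RRE RNA duplex with fluorescein-tagged Rev peptide; timing: 5 min compound–RNA preincubation, then 15 min with peptide, 25 °C; medium: HEPES pH 7.5 buffer with KCl, MgCl2, NaCl and EDTA; signal: fluorescein-to-Cy5 FRET, 480 nm excitation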
The depositor's hits bear a star; · = no result given; [ ] = dose if it differs, or a comment. Rows were chosen to be rich in hits. Some 27% of all compounds tested hit in one or more screens of this group.

SMILES	CYP2C9 inhib	Cav32 inh	CYP2C19 act	CYP2C9 activ	CYP2C19 inh	HIV Rev-RRE inh
COc1ccc(C2/C(=C(\O)c3cc(C)ccc3C)C(=O)C(=O)N2CCN(C)C)cc1OC (configuration not stated)	32.8	0.309	1	0.7	-4.4	2.0
CCCc1ccc(C(C)NC(=O)c2cnccn2)cc1 (configuration not stated)	52.6*	-0.628	0.2	0.5	76.5*	3.2
Cc1ccc(-c2nc(SCC(=O)NCCN3C(=O)CSC3=O)[nH]c2-c2ccc(C)cc2)cc1	64.5*	·	1	0.4	-1.3	2.1
COc1cc(-c2nnc(Sc3ccc(C(F)(F)F)cc3[N+](=O)[O-])o2)cc(OC)c1OC	19.6	0.453	0.6	0.8	39.3	-1.9
CN(C(=O)c1cccc(C#N)c1)c1nnc(-c2cnccn2)s1	-4.6	0.269	0.9	1	8.6	1.2
O=S(=O)(NC1CCCC1)c1ccc(S(=O)(=O)N2CCN(c3ccccc3)CC2)cc1	16.0	0.55	1.1	0.8	-5.0	9.7
COc1ccccc1CNC(=O)C1CCN(S(=O)(=O)c2cccc3cccnc23)CC1	-154.4	-3.36	0.4	2.5*	64.3*	2.5
CCc1ccc2[nH]c(=O)c(C(c3nnnn3Cc3ccccc3)N3CCOCC3)cc2c1 (configuration not stated)	45.3	-0.187	1	0.5	1.0	3.1
CCSc1ccccc1C(=O)NCCCn1ccnc1	63.3*	0.446	0.1	0.4	91.7*	6.7
CC1CC(C)(C)N(C(=O)CN2C(=O)c3ccccc3C2=O)c2ccccc21 (configuration not stated)	·	4.5*	·	·	·	11.7
Cc1sc(-n2c(C)cc(/C=C3\SC(=S)NC3=O)c2C)c(C#N)c1C	·	-2.2	·	·	·	21.0
O=C(NC1CCCC1)c1cccc(NC(=O)c2ccco2)c1	45.1	0.316	1	0.5	-0.8	-1.2
CCCN(Cc1cc2ccc(C)cc2[nH]c1=O)S(=O)(=O)c1ccccc1	97.4*	-0.896	0.6	0	36.5	10.7
O=C(Nc1nccs1)c1sc2cc(Cl)ccc2c1Cl	32.8	-1.03	0.4	0.7	57.0*	0.6
N#Cc1c(NC(=O)COC(=O)c2ccc(F)cc2)sc2c1CCC2	15.3	0.184	1	0.8	1.1	12.6
CC(C)NS(=O)(=O)c1ccc(CCC(=O)NCc2ccc3c(c2)OCO3)cc1	·	-1.85	·	·	·	3.1
Cc1ccc(C(=O)OCC(=O)Nc2cc(F)ccc2F)cc1NC(=O)c1ccco1	20.3	-0.794	0.7	0.8	27.1	-2.0
C(=N\c1ncnc2sccc12)/NOCc1ccccc1	56.1*	-0.0844	0.2	0.4	83.9*	6.8
O=C(CSc1nnc(-c2ccco2)n1Cc1ccccc1)NC(=O)NCc1ccccc1	29.5	0.475	0.4	0.7	61.9*	3.2
COc1ccc(S(=O)(=O)N2Cc3ccccc3CC2C(=O)Nc2nccs2)cc1OC (configuration not stated)	69.0*	-0.62	0.1	0.3	86.4*	3.9
Cc1nn(C)c(C)c1N=Cc1c(O)ccc2ccccc12	10.0	0.505	1	0.9	4.7	8.4
COCc1[nH]nc2c1C(c1c(F)cccc1Cl)C(C#N)=C(N)O2 (configuration not stated)	43.8	2.76	0.4	0.6	57.6*	4.4
CCc1ccccc1N(C)C(=O)CCc1nc(-c2ccc(C)cc2)no1	62.8*	-5.46*	0.5	0.4	45.6	1.8
CC(/C=N/N1CCN(c2ccccc2)CC1)=C\c1ccccc1	-7.7	-1.07	0.7	1.1	29.6	8.4
CCOC(=O)C(CC)n1cnc2c(nnn2-c2ccc(C)cc2)c1=O (configuration not stated)	50.3*	-0.607	0.8	0.5	16.9	1.9
SMILES	CYP2C9 inhib	Cav32 inh	CYP2C19 act	CYP2C9 activ	CYP2C19 inh	HIV Rev-RRE inh
Nc1nc(CSc2nc3ccccc3[nH]2)cs1	44.5	-0.293	0.2	0.6	75.7*	1.6
C#CCNC(=O)C1=C[C@@H](c2coc3ccccc3c2=O)C[C@@H](OCCCCO)O1	·	-0.0424	·	·	·	·
CN(CC(=O)NCCC1=CCCCC1)S(=O)(=O)c1ccc2c(c1)c(=O)n(C)c(=O)n2C	-53.8	·	0.7	1.5	25.5	3.5
Cc1ccc(N=Cc2sc(O)c3ccccc23)c(C)c1	62.7*	-0.218	0.6	0.4	40.8	93.0*[fluorescence artefact?]
CCOC(=O)c1ccc(NC(=O)c2nn(C)cc2Br)cc1	-25.5	-0.303	0.9	1.3	11.5	4.8
CC1(C)C(c2ccccc2)=[N+]([O-])CN1O	-8.8	1.31	1	1.1	-4.0	2.4
Cc1ccc(S(=O)(=O)N2CCN(C(=O)Cc3ccccc3)CC2)cc1	33.0	0.307	0.4	0.7	64.2*	7.7
O=C(CN1C(=O)COc2ccccc21)Nc1ccc2c(c1)OCCO2	33.2	-0.0747	0.4	0.7	57.1*	·
COc1ccccc1NC(=O)C1C2C=CC3(CN(Cc4cccnc4)C(=O)C13)O2 (configuration not stated)	19.6	-0.00294	0.9	0.8	14.2	-2.2
CCOc1cc(S(=O)(=O)NCCc2ccccc2C)c(OCC)cc1-n1cnnn1	88.7*	-0.418	0.2	0.1	83.7*	11.0
Cc1ccc(S(=O)(=O)N2CCN(S(=O)(=O)c3ccc(C)cc3)C2)cc1	67.9*	-0.0866	0.7	0.3	29.7	10.9
Cc1ccc(OCC(O)CN2C(=O)NC(C)(C)C2=O)cc1C (configuration not stated)	29.1	0.327	0.2	0.7	84.0*	4.8
COC(=O)c1nc(-c2ccccc2)oc1N(C)C	-193.0	1.38	0.9	2.9*	8.6	-1.6
CC(C)Cc1nc(S(=O)(=O)c2ccc(Cl)cc2)c(N2CCOCC2)o1	3.5	0.0852	0.4	1	57.2*	5.2
Cc1ccc2ncccc2c1NS(=O)(=O)c1ccccc1	35.2	-0.01	0.4	0.6	57.2*	0.7
CC(C)=CC(=O)NCc1c(Cl)cccc1-n1cccc1	20.6	0.636	0.9	0.8	10.1	6.5
O=C(Nc1cccnc1)C1(F)C(F)(F)C(F)(F)C(F)(F)C(F)(F)C1(F)F	43.0	-0.505	0.8	0.6	23.6	8.1
COc1ccccc1NC(=O)CN(C)S(=O)(=O)c1ccc(F)cc1	-128.7	0.638	0.4	2.3*	55.9*	3.3
Cn1cc(/C=N/n2cnc3scc(-c4ccccc4)c3c2=O)c2ccccc21	42.5	-4*	0.9	0.6	12.2	2.4
O=C(NCCCN1CCOCC1)c1cc(-c2cccs2)on1	-1.5	0.835	1	1	-1.6	1.6
O=C(CN1C(=O)NC2(CCCCCC2)C1=O)N1CCN(S(=O)(=O)c2ccc(Cl)cc2)CC1	10.5	0.121	0.9	0.9	7.8	1.0
Cc1cc(N2CCC(C)CC2)nc(SCC(=O)c2ccccc2)n1	·	-4.67*	·	·	·	5.2

Compound activity: PubChem BioAssay, several laboratories
